Common to all, as to format: functional
One assay relates to Bacillus thuringiensis. Kind of assay: Antibacterial activity against Bacillus thuringiensis MTCC 6941 assessed as growth inhibition at 100 ug/disk after 24 hr by disk diffusion method. The conditions noted are these: MTCC 6941, 24 h, read-out: DIZ. The method in brief:
(§1)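 Disk diffusion on nutrient agar. Strains kept on NA slants at 37 °C and subcultured in nutrient broth before testing. A log-phase culture was spread on solidified medium, and sterile disks were loaded with compound from DMSO stock. DMSO served as control, with commercial antibiotics for reference. Plates ran 24 h at 37 °C, and inhibition zones (mm) were read in quadruplicate.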
On the technique in general: A growth-free zone around the sample is the usual read-out of agar diffusion tests.

The test system of the next assay is Xanthomonas oryzae. The assay is described as follows: Antibacterial activity against Xanthomonas oryzae ITCC B-47 assessed as as growth inhibition at 100 ug/disk after 24 hr by disk diffusion method. To be noted: ITCC B-47, 24 h, read-out: DIZ.
For the next assay, the system named is Pseudomonas aeruginosa. Kind of assay: Antibacterial activity against Pseudomonas aeruginosa MTCC 2581 assessed as growth inhibition at 100 ug/disk after 24 hr by disk diffusion method. To be noted: MTCC 2581, 24 h, read-out: DIZ. The method in brief:
as §1

The next assay relates to Bacillus pumilus. Kind of assay: Antibacterial activity against Bacillus pumilus MTCC 2466 assessed as growth inhibition at 100 ug/disk after 24 hr by disk diffusion method. The conditions noted are these: MTCC 2466, 24 h, read-out: DIZ. An outline of the steps:
as §1

Assay [1] deals with Radical scavenging activity. The assay is described as follows: Antioxidant activity assessed as DPPH free radical scavenging activity after 20 min by UV-Vis spectrophotometric analysis. On the set-up: concentration or dose not given beside the values. An outline of the steps: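 DPPH radical scavenging: samples were held at room temperature for 20 min in the dark, and absorbance was read at 517 nm. The control contained DMSO without compound, and methanol was used for baseline correction. Scavenging percentage was calculated from the absorbances.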

A further assay has as its system Dickeya chrysanthemi. Kind of assay: Antibacterial activity against Erwinia chrysanthemi ITCC B-40 assessed as as growth inhibition at 100 ug/disk after 24 hr by disk diffusion method. The conditions noted are these: ITCC B-40, 24 h, read-out: DIZ. The method in brief:
as §1

A further assay relates to Staphylococcus aureus. The assay is described as follows: Antibacterial activity against Staphylococcus aureus MTCC 3160 assessed as growth inhibition at 100 ug/disk after 24 hr by disk diffusion method. To be noted: MTCC 3160, 24 h, read-out: DIZ. The method in brief:
as §1

The test system of the next assay is Rhizoctonia solani. Kind of assay: Antifungal activity against Rhizoctonia solani ITCC 5563 by food poisoning method. The method in brief:
(§2)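 Poisoned food technique on PDA at several concentrations. A 5 mm mycelial plug from the growing edge of a 2-week-old colony was placed inoculum-side down at the plate centre. Plates incubated at 27 °C until control growth was nearly complete. Colony diameter measured, percent inhibition calculated against control, LC50 derived. Four replicates per treatment.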

The next assay relates to Klebsiella pneumoniae. The assay is described as follows: Antibacterial activity against Klebsiella pneumoniae MTCC 7028 assessed as growth inhibition at 100 ug/disk after 24 hr by disk diffusion method. To be noted: MTCC 7028, 24 h, read-out: DIZ. The method in brief:
as §1

The subject of a further assay is Athelia rolfsii. The assay is described as follows: Antifungal activity against Athelia rolfsii ITCC 6181 by food poisoning method. To be noted: Agroathelia rolfsii. An outline of the steps:
as §2

≈ marks a conversion by molar mass, not a printed value.

One may read the LC50 as the concentration that kills 50% of the test population.

Consider `CCOC(=O)C1C(=O)C=C(c2ccc(F)cc2)CC1c1ccccc1` (stereo unspecified), for which the zone of inhibition at 100 µg/disc in the assay on Bacillus thuringiensis is 0 mm; in the assay on Xanthomonas oryzae, 0 mm; with Pseudomonas aeruginosa, 0 mm; with Bacillus pumilus, 0 mm; in the assay with Dickeya chrysanthemi, 10 mm; in the assay with Staphylococcus aureus, 0 mm. In addition, the zone of inhibition at 100 µg/disc with Klebsiella pneumoniae is 10 mm. Further, the Activity in assay [1] turned out to be 3.86%. In addition, the LC50 with Rhizoctonia solani was found to be 35 µg/mL (≈ 103 µM); in the assay with Athelia rolfsii, 319 µg/mL (≈ 943 µM).

As for `CCOC(=O)C1C(=O)C=C(c2ccc(C)cc2)CC1c1cc(OC)c(OC)c(OC)c1` (stereo unspecified), the zone of inhibition at 100 µg/disc with Bacillus thuringiensis, in the assay on Xanthomonas oryzae, in the assay on Pseudomonas aeruginosa, with Bacillus pumilus, with Dickeya chrysanthemi and with Staphylococcus aureus was 0 mm in each case. For the same compound, the zone of inhibition at 100 µg/disc in the assay with Klebsiella pneumoniae stood at 0 mm. Moreover, the Activity in [1] was 4.52%. Moreover, the LC50 in the assay with Rhizoctonia solani turned out to be 118 µg/mL (≈ 278 µM); with Athelia rolfsii, 345 µg/mL (≈ 813 µM).

With `CCOC(=O)C1C(=O)C=C(c2ccccc2)CC1c1ccccc1` (stereo unspecified), the zone of inhibition at 100 µg/disc with Bacillus thuringiensis, in the assay with Xanthomonas oryzae, in the assay with Pseudomonas aeruginosa, in the assay on Bacillus pumilus, in the assay with Dickeya chrysanthemi and with Staphylococcus aureus was 0 mm each time. The zone of inhibition at 100 µg/disc with Klebsiella pneumoniae amounted to 10 mm. Moreover, the Activity in assay [1] came to 3.33%. In addition, the LC50 in the assay on Rhizoctonia solani came to 207 µg/mL (≈ 646 µM); with Athelia rolfsii, 304 µg/mL (≈ 949 µM).

In the case of `COc1ccc(/C=C/C(=O)c2ccc(C)cc2)cc1OC`, the zone of inhibition at 100 µg/disc in the assay with Bacillus thuringiensis, in the assay with Xanthomonas oryzae, with Pseudomonas aeruginosa, with Bacillus pumilus, with Dickeya chrysanthemi and in the assay on Staphylococcus aureus was 0 mm in each case. In addition, the zone of inhibition at 100 µg/disc in the assay with Klebsiella pneumoniae was 0 mm. The Activity in [1] worked out at 0.71%. Besides, the figures for the LC50 with Rhizoctonia solani and with Athelia rolfsii were 107 µg/mL (≈ 379 µM) and 587 µg/mL (≈ 2080 µM), respectively.

As for `Cc1ccc(/C=C/C(=O)c2ccc(C)cc2)cc1` [4,4'-DIMETHYLCHALCONE], the zone of inhibition at 100 µg/disc in the assay on Bacillus thuringiensis, in the assay on Xanthomonas oryzae, with Pseudomonas aeruginosa, in the assay with Bacillus pumilus, in the assay with Dickeya chrysanthemi and in the assay on Staphylococcus aureus was 0 mm in each case. Also, in the assay with Klebsiella pneumoniae, the zone of inhibition at 100 µg/disc was determined as 0 mm. In assay [1], the Activity is 1.19%. The LC50 was 635 µg/mL (≈ 2690 µM) in the assay on Rhizoctonia solani and 549 µg/mL (≈ 2320 µM) in the assay with Athelia rolfsii.

Take `CCOC(=O)C1C(=O)C=C(c2ccccc2)CC1c1cc(OC)c(OC)c(OC)c1` (stereo unspecified): the zone of inhibition at 100 µg/disc in the assay with Bacillus thuringiensis, with Xanthomonas oryzae, with Pseudomonas aeruginosa, in the assay on Bacillus pumilus, with Dickeya chrysanthemi and in the assay with Staphylococcus aureus was 0 mm in each case. In addition, the zone of inhibition at 100 µg/disc with Klebsiella pneumoniae came out at 0 mm. For the same compound, the Activity in assay [1] came to 1.69%. The LC50 in the assay on Rhizoctonia solani came to 139 µg/mL (≈ 339 µM); in the assay on Athelia rolfsii it was 365 µg/mL (≈ 889 µM).

Turning to `CCOC(=O)C1C(=O)C=C(c2ccc(Cl)c(Cl)c2)CC1c1ccc(OC)cc1` (stereo unspecified), the zone of inhibition at 100 µg/disc in the assay with Bacillus thuringiensis, in the assay with Xanthomonas oryzae, in the assay with Pseudomonas aeruginosa, in the assay on Bacillus pumilus, in the assay on Dickeya chrysanthemi and with Staphylococcus aureus was 0 mm each time. The zone of inhibition at 100 µg/disc with Klebsiella pneumoniae worked out at 0 mm. Further, the Activity in assay [1] amounted to 2.92%. In addition, the LC50 with Rhizoctonia solani was 1040 µg/mL (≈ 2490 µM); in the assay on Athelia rolfsii, 6110 µg/mL (≈ 14600 µM).

Consider `CCOC(=O)C1C(=O)C=C(c2ccc(F)cc2)CC1c1cccc([N+](=O)[O-])c1` (stereo unspecified), for which the zone of inhibition at 100 µg/disc with Bacillus thuringiensis came to 0 mm; with Xanthomonas oryzae it was 0 mm; in the assay with Pseudomonas aeruginosa, 0 mm; in the assay on Bacillus pumilus it was 0 mm; in the assay on Dickeya chrysanthemi, 10 mm; in the assay on Staphylococcus aureus, 0 mm. In addition, the zone of inhibition at 100 µg/disc with Klebsiella pneumoniae came out at 0 mm. Moreover, the Activity in assay [1] is 4.23%. Also, the LC50 in the assay on Rhizoctonia solani worked out at 157 µg/mL (≈ 410 µM); with Athelia rolfsii, 285 µg/mL (≈ 743 µM).

Take `CCOC(=O)C1C(=O)C=C(c2ccc(C)cc2)CC1c1ccc(C)cc1` (stereo unspecified): the zone of inhibition at 100 µg/disc with Bacillus thuringiensis came out at 0 mm; in the assay on Xanthomonas oryzae, 0 mm; in the assay with Pseudomonas aeruginosa, 10 mm; with Bacillus pumilus, 0 mm; in the assay with Dickeya chrysanthemi, 0 mm; with Staphylococcus aureus, 0 mm. In addition, in the assay on Klebsiella pneumoniae, the zone of inhibition at 100 µg/disc is 5 mm. Further, the Activity in assay [1] is 3.54%. In addition, the LC50 with Rhizoctonia solani was 231 µg/mL (≈ 663 µM); in the assay with Athelia rolfsii it was 321 µg/mL (≈ 921 µM).

`CCOC(=O)C1C(=O)C=C(c2ccccc2)CC1c1ccc(C)cc1` (stereo unspecified): the zone of inhibition at 100 µg/disc in the assay on Bacillus thuringiensis, with Xanthomonas oryzae, with Pseudomonas aeruginosa, in the assay on Bacillus pumilus, with Dickeya chrysanthemi and with Staphylococcus aureus was 0 mm each time. For the same compound, the zone of inhibition at 100 µg/disc in the assay on Klebsiella pneumoniae was 5 mm. In [1], the Activity turned out to be 4.17%. Also, the LC50 in the assay with Rhizoctonia solani amounted to 233 µg/mL (≈ 697 µM); in the assay with Athelia rolfsii it was 316 µg/mL (≈ 945 µM).

On to `O=C(/C=C/c1ccccc1)c1ccccc1` [CHALCONE], for which the zone of inhibition at 100 µg/disc in the assay on Bacillus thuringiensis stood at 0 mm; in the assay with Xanthomonas oryzae it was 0 mm; in the assay on Pseudomonas aeruginosa, 10 mm; in the assay with Bacillus pumilus, 0 mm; in the assay with Dickeya chrysanthemi, 10 mm; in the assay on Staphylococcus aureus, 5 mm. In addition, the zone of inhibition at 100 µg/disc in the assay with Klebsiella pneumoniae stood at 0 mm. Moreover, the Activity in assay [1] was 9.11%. The LC50 worked out at 2.49 µg/mL (≈ 12 µM) in the assay with Rhizoctonia solani and 674 µg/mL (≈ 3240 µM) in the assay with Athelia rolfsii.

Consider `CCOC(=O)C1C(=O)C=C(c2ccc(OC)c(OC)c2)CC1c1ccc(OC)cc1` (stereo unspecified), for which the zone of inhibition at 100 µg/disc in the assay with Bacillus thuringiensis came out at 0 mm; in the assay with Xanthomonas oryzae it was 0 mm; with Pseudomonas aeruginosa, 0 mm; in the assay on Bacillus pumilus, 0 mm; with Dickeya chrysanthemi, 10 mm; in the assay with Staphylococcus aureus it was 0 mm. Moreover, the zone of inhibition at 100 µg/disc in the assay with Klebsiella pneumoniae was 0 mm. The Activity in [1] amounted to 11.3%. The compound also had an LC50 in the assay on Athelia rolfsii of 504 µg/mL (≈ 1230 µM).

On to `CCOC(=O)C1C(=O)C=C(c2ccc(C)cc2)CC1c1ccc(OC)c(OC)c1` (stereo unspecified), for which the zone of inhibition at 100 µg/disc in the assay on Bacillus thuringiensis, in the assay with Xanthomonas oryzae, in the assay on Pseudomonas aeruginosa, in the assay on Bacillus pumilus, in the assay with Dickeya chrysanthemi and in the assay with Staphylococcus aureus was 0 mm each time. The zone of inhibition at 100 µg/disc with Klebsiella pneumoniae was found to be 0 mm. The Activity in assay [1] is 7.38%. In addition, the LC50 with Rhizoctonia solani turned out to be 189 µg/mL (≈ 479 µM); in the assay on Athelia rolfsii, 317 µg/mL (≈ 804 µM).

As for `CCOC(=O)C1C(=O)C=C(c2ccccc2)CC1c1ccc(OC)c(OC)c1` (stereo unspecified), the zone of inhibition at 100 µg/disc in the assay on Bacillus thuringiensis turned out to be 0 mm; in the assay on Xanthomonas oryzae, 0 mm; with Pseudomonas aeruginosa, 5 mm; with Bacillus pumilus, 0 mm; in the assay on Dickeya chrysanthemi, 0 mm; in the assay on Staphylococcus aureus, 0 mm. For the same compound, in the assay on Klebsiella pneumoniae, the zone of inhibition at 100 µg/disc stood at 0 mm. The Activity in assay [1] worked out at 4.23%. The LC50 in the assay with Rhizoctonia solani stood at 198 µg/mL (≈ 520 µM); in the assay on Athelia rolfsii it was 323 µg/mL (≈ 849 µM).

For the compound `CCOC(=O)C1C(=O)C=C(c2ccc3c(c2)OCO3)CC1c1ccc(OC)cc1` (stereo unspecified), the zone of inhibition at 100 µg/disc in the assay on Bacillus thuringiensis, in the assay with Xanthomonas oryzae, in the assay on Pseudomonas aeruginosa, in the assay on Bacillus pumilus, in the assay on Dickeya chrysanthemi and with Staphylococcus aureus was 0 mm each time. For the same compound, in the assay with Klebsiella pneumoniae, the zone of inhibition at 100 µg/disc stood at 0 mm. Further, the Activity in [1] was 4.26%. The LC50 in the assay on Rhizoctonia solani amounted to 396 µg/mL (≈ 1000 µM); with Athelia rolfsii it was 380 µg/mL (≈ 963 µM).

With `CCCCC(O)(Cn1cncn1)c1ccc(Cl)cc1Cl` (stereo unspecified) [HEXACONAZOLE], the LC50 is 1.12 µg/mL (≈ 3.56 µM) with Rhizoctonia solani and 1.27 µg/mL (≈ 4.04 µM) in the assay on Athelia rolfsii.

Values taken from ChEMBL document CHEMBL3045565, “Microwave synthesis, characterization and bio-efficacy evaluation of novel chalcone based 6-carbethoxy-2-cyclohexen-1-one and 2H-indazol-3-ol derivatives” (Eur J Med Chem, 2013).
